Results published in paper PMC12560046 (RSC Chemical Biology, 2025).

Experiments:
hepatitis B virus (HBV) [1] = conditions: HepAD38 cells, 1–10 μM; cited from earlier work
hepatitis B virus (HBV) [2] = test: Inhibition of HBsAg secretion in HBV-replicating HepAD38 cells; format: cell-based; conditions: for Inhibition of HBsAg secretion (in words): 5 μM, relative to vehicle 0.5% DMSO
Method in brief: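 HepAD38 cells carry an integrated HBV genome under a tetracycline-regulated promoter, […]. Cells were treated with test compound. HBsAg secreted into the culture supernatant was quantified by ELISA. Selectivity index was taken as CC50/IC50.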

hepatitis B virus (HBV) [3] = test: Reduction of intracellular HBV rcDNA in HepAD38 cells; format: cell-based; conditions: qPCR, relative to 0.5% DMSO vehicle
HepAD38 cells = test: Cytotoxicity in HepAD38 cells; format: cell-based; conditions: read-out: Cytotoxicity CC50, MTS assay, 0 to 100 μM
[4] = Cytotoxicity in HepAD38 cells; format: cell-based; conditions: human, Cytotoxicity CC50, HepAD38 cells, MTS assay, 0 to 100 μM

Structure (SMILES) | Effect on cccDNA levels (in words) (hepatitis B virus (HBV) [1]) | Inhibition of HBsAg secretion (in words) (hepatitis B virus (HBV) [2]; HepAD38 cells) | Selectivity index: CC50/IC50 (hepatitis B virus (HBV) [2]; HepAD38 cells, CC50 (MTS) / HBsAg IC50) | IC50 (hepatitis B virus (HBV) [2]; Hepatitis B virus, HePAD38, read-out: HBsAg IC50) | rcDNA inhibition [%]: compound (5 μM) (hepatitis B virus (HBV) [3]) | CC50 (HepAD38 cells) | CC50 at 14 days [4]
C[C@@]1(CO)[C@H](O)CC[C@@]2(C)[C@H]1CC[C@H]1C[C@@H]3C[C@@]12CC[C@]3(O)CO [aphidicolin] | effectively reduces cccDNA levels in a dose-dependent manner | – | – | – | – | – | –
CC[C@]12C=CCN3CC[C@]4(C(=C(C(=O)OC)C1)Nc1ccccc14)[C@@H]32 [compound 6, tabersonine] | – | only modest inhibitory activity | 2.86 | 14.6 ± 4.1 µM | minimal or no effect | 41.8 ± 3.1 µM | –
CCOC(=O)C1=C[C@]2(CC)CCCN3CCc4c(n1c1ccccc41)[C@@H]32 [compound 8, vinpocetine] | – | negligible inhibitory effects | – | – | minimal or no effect | – | > 100 µM
